Laboratory results taken from ChEMBL document CHEMBL1138529, “Efficacy, pharmacokinetics, and metabolism of tetrahydroquinoline inhibitors of Plasmodium falciparum protein farnesyltransferase” (Antimicrob Agents Chemother, 2007).

Legend:
[1] = Permeability from apical to basolateral side in human Caco-2 cells; type: ADME, cell-based; conditions: read-out: permeability
[2] = Inhibition of Plasmodium falciparum protein farnesyltransferase by SPA method
Plasmodium falciparum = assay: Antiplasmodial activity against Plasmodium falciparum by [3H]hypoxanthine uptake; type: functional; conditions: read-out: ED50 (the source's name)
How it was run: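 Asynchronous P. falciparum (3D7 or K1) in RPMI 1640 with 20% heat-inactivated human A+ plasma, 0.5% parasitemia and 0.5% hematocrit; compound serially diluted, top final 5 μM, 48 h at 37°C under 5% CO2/5% O2/90% N2, then [8-3H]hypoxanthine 0.3 μCi added for 24 h.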

Mus musculus = assay: Toxicity in BALB/c mouse at 50 mg/kg, po; type: organism-based; set-up: dose 50 mg/kg, route oral; conditions: in vivo
Rattus norvegicus = assay: Toxicity in Sprague-Dawley rat at 50 mg/kg, po; type: organism-based; set-up: dose 50 mg/kg, route oral; conditions: in vivo
How it was run: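 Female Sprague-Dawley rats, 10-12 weeks, three per group. 50 mg/kg oral gavage in 3% EtOH-7% Tween 80-90% normal saline. Saphenous vein plasma sampled over time, and animals observed for adverse reactions.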

[3] = Permeability from basolateral to apical side in human Caco-2 cells; type: ADME, cell-based; conditions: read-out: permeability
How it was run: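 Caco-2 clone TC7 grown on laminin-coated porous inserts and used 19-21 days after seeding; integrity checked by TEER and [3H]mannitol flux. Monolayers equilibrated 30 min at 37°C in HBSS/5 mM HEPES pH 7.4. Compound at 50 μM final added to basolateral donor side. Apical receiver sampled at 60 min, 37°C with shaking; LC/MS; Papp calculated from 60-min concentrations.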

CC(C)C(=O)N1CCC(CN(C2Cc3cc(C#N)ccc3N(Cc3cncn3C)C2)S(=O)(=O)c2ccccn2)CC1 (stereo not drawn)
Papp A→B [1]: 0.5 ×10⁻⁶ cm/s | IC50 [2]: 0.6 nM | EC50 (Plasmodium falciparum): 14 nM | Activity (Mus musculus): Non-toxic | Activity (Rattus norvegicus): Non-toxic

CCCC(=O)N1CCC(CN(C2Cc3cc(C#N)ccc3N(Cc3cncn3C)C2)S(=O)(=O)c2ccccn2)CC1 (stereo not drawn)
Papp A→B [1]: 0.5 ×10⁻⁶ cm/s | IC50 [2]: 0.6 nM | EC50 (Plasmodium falciparum): 17 nM | Activity (Mus musculus): Non-toxic | Activity (Rattus norvegicus): Non-toxic

CCNC(=O)N1CCC(CN(C2Cc3cc(C#N)ccc3N(Cc3cncn3C)C2)S(=O)(=O)c2ccccn2)CC1 (stereo not drawn)
Papp A→B [1]: 0.6 ×10⁻⁶ cm/s | IC50 [2]: 0.8 nM | EC50 (Plasmodium falciparum): 13 nM | Activity (Mus musculus): Non-toxic | Activity (Rattus norvegicus): Non-toxic

Cn1cncc1CN1CC(N(CC2CCN(C(=O)C(C)(C)C)CC2)S(=O)(=O)c2ccccn2)Cc2cc(C#N)ccc21 (stereo not drawn)
Papp A→B [1]: 0.5 ×10⁻⁶ cm/s | IC50 [2]: 0.6 nM | EC50 (Plasmodium falciparum): 15 nM | Activity (Mus musculus): Non-toxic | Activity (Rattus norvegicus): Non-toxic

Cn1cncc1CN1CC(N(CC2CCN(C(=O)CC(C)(C)C)CC2)S(=O)(=O)c2ccccn2)Cc2cc(C#N)ccc21 (stereo not drawn)
Papp A→B [1]: 0.5 ×10⁻⁶ cm/s | IC50 [2]: 0.6 nM | EC50 (Plasmodium falciparum): 16 nM | Activity (Mus musculus): Non-toxic | Activity (Rattus norvegicus): Non-toxic

Cn1cncc1CN1CC(N(CC2CCN(C(=O)N3CCCCC3)CC2)S(=O)(=O)c2ccccn2)Cc2cc(C#N)ccc21 (stereo not drawn)
Papp A→B [1]: 0.6 ×10⁻⁶ cm/s | IC50 [2]: 0.8 nM | EC50 (Plasmodium falciparum): 13 nM | Activity (Mus musculus): Non-toxic | Activity (Rattus norvegicus): Non-toxic

Cn1cncc1CN1CC(N(CC2CCN(S(=O)(=O)c3ccccc3)CC2)S(=O)(=O)c2ccccn2)Cc2cc(C#N)ccc21 (stereo not drawn)
Papp A→B [1]: 0.1 ×10⁻⁶ cm/s | IC50 [2]: 0.5 nM | EC50 (Plasmodium falciparum): 62 nM | Activity (Mus musculus): Non-toxic | Activity (Rattus norvegicus): Non-toxic

CNC(=C[N+](=O)[O-])NCCSCc1ccc(CN(C)C)o1 [RANITIDINE]
Papp A→B [1]: 0.3 ×10⁻⁶ cm/s | Papp B→A [3]: 5.6 ×10⁻⁶ cm/s

CC(C)NC(=O)N1CCC(CN(C2Cc3cc(C#N)ccc3N(Cc3cncn3C)C2)S(=O)(=O)c2ccccn2)CC1 (stereo not drawn)
Papp A→B [1]: 0.6 ×10⁻⁶ cm/s | IC50 [2]: 0.8 nM | EC50 (Plasmodium falciparum): 13 nM | Activity (Mus musculus): Non-toxic | Activity (Rattus norvegicus): Non-toxic

Cn1cncc1CN1CC(N(CC2CCN(C(=O)C3CCCC3)CC2)S(=O)(=O)c2ccccn2)Cc2cc(C#N)ccc21 (stereo not drawn)
Papp A→B [1]: 0.5 ×10⁻⁶ cm/s | IC50 [2]: 0.6 nM | EC50 (Plasmodium falciparum): 18 nM | Activity (Mus musculus): Non-toxic | Activity (Rattus norvegicus): Non-toxic

Cn1cncc1CN1CC(N(CC(=O)NC(C)(C)C)S(=O)(=O)c2ccncc2)Cc2cc(C#N)ccc21 (stereo not drawn)
IC50 [2]: > 50 nM | EC50 (Plasmodium falciparum): > 5 nM

Cn1cncc1CN1CC(N(CC(=O)NC(C)(C)C)S(=O)(=O)c2cccnc2)Cc2cc(C#N)ccc21 (stereo not drawn)
IC50 [2]: 10 nM | EC50 (Plasmodium falciparum): 2.7 nM

Cn1cncc1CN1CC(N(CC2CCN(C(=O)N3CCCC3)CC2)S(=O)(=O)c2ccccn2)Cc2cc(C#N)ccc21 (stereo not drawn)
Papp A→B [1]: 0.6 ×10⁻⁶ cm/s | IC50 [2]: 0.8 nM | EC50 (Plasmodium falciparum): 13 nM | Activity (Mus musculus): Non-toxic | Activity (Rattus norvegicus): Non-toxic

Cn1cncc1CN1CC(N(CC2CCN(C(=O)NC(C)(C)C)CC2)S(=O)(=O)c2ccccn2)Cc2cc(C#N)ccc21 (stereo not drawn)
Papp A→B [1]: 0.6 ×10⁻⁶ cm/s | IC50 [2]: 0.8 nM | EC50 (Plasmodium falciparum): 13 nM | Activity (Mus musculus): Non-toxic | Activity (Rattus norvegicus): Non-toxic

Cn1cncc1CN1CC(N(CC2CCN(C(=O)CC(F)(F)F)CC2)S(=O)(=O)c2ccccn2)Cc2cc(C#N)ccc21 (stereo not drawn)
Papp A→B [1]: 0.5 ×10⁻⁶ cm/s | IC50 [2]: 0.6 nM | EC50 (Plasmodium falciparum): 18 nM | Activity (Mus musculus): Non-toxic | Activity (Rattus norvegicus): Non-toxic

Cn1cncc1CN1CC(N(CC2CCN(C(=O)c3cccs3)CC2)S(=O)(=O)c2ccccn2)Cc2cc(C#N)ccc21 (stereo not drawn)
Papp A→B [1]: 0.5 ×10⁻⁶ cm/s | IC50 [2]: 0.6 nM | EC50 (Plasmodium falciparum): 18 nM | Activity (Mus musculus): Non-toxic | Activity (Rattus norvegicus): Non-toxic

Cn1cncc1CN1CC(N(CC2CCN(C(=O)c3ccc(Cl)cc3)CC2)S(=O)(=O)c2ccccn2)Cc2cc(C#N)ccc21 (stereo not drawn)
Papp A→B [1]: 0.5 ×10⁻⁶ cm/s | IC50 [2]: 0.6 nM | EC50 (Plasmodium falciparum): 18 nM | Activity (Mus musculus): Non-toxic | Activity (Rattus norvegicus): Non-toxic

Cn1cncc1CN1CC(N(CC2CCN(C(=O)Nc3ccc(Br)cc3)CC2)S(=O)(=O)c2ccccn2)Cc2cc(C#N)ccc21 (stereo not drawn)
Papp A→B [1]: 0.6 ×10⁻⁶ cm/s | IC50 [2]: 0.8 nM | EC50 (Plasmodium falciparum): 13 nM | Activity (Mus musculus): Non-toxic | Activity (Rattus norvegicus): Non-toxic

CN(C)C(=O)N1CCC(CN(C2Cc3cc(C#N)ccc3N(Cc3cncn3C)C2)S(=O)(=O)c2ccccn2)CC1 (stereo not drawn)
Papp A→B [1]: 0.6 ×10⁻⁶ cm/s | IC50 [2]: 0.8 nM | EC50 (Plasmodium falciparum): 13 nM | Activity (Mus musculus): Non-toxic | Activity (Rattus norvegicus): Non-toxic

Cn1cncc1CN1CC(N(CC2CCN(C(=O)c3ccccc3)CC2)S(=O)(=O)c2ccccn2)Cc2cc(C#N)ccc21 (stereo not drawn)
Papp A→B [1]: 0.5 ×10⁻⁶ cm/s | IC50 [2]: 0.6 nM | EC50 (Plasmodium falciparum): 18 nM | Activity (Mus musculus): Non-toxic | Activity (Rattus norvegicus): Non-toxic

Cn1cnc(S(=O)(=O)N2CCC(CN(C3Cc4cc(C#N)ccc4N(Cc4cncn4C)C3)S(=O)(=O)c3ccccn3)CC2)c1 (stereo not drawn)
Papp A→B [1]: 0.1 ×10⁻⁶ cm/s | IC50 [2]: 0.5 nM | EC50 (Plasmodium falciparum): 62 nM | Activity (Mus musculus): Non-toxic | Activity (Rattus norvegicus): Non-toxic

CCS(=O)(=O)N1CCC(CN(C2Cc3cc(C#N)ccc3N(Cc3cncn3C)C2)S(=O)(=O)c2ccccn2)CC1 (stereo not drawn)
Papp A→B [1]: 0.1 ×10⁻⁶ cm/s | IC50 [2]: 0.5 nM | EC50 (Plasmodium falciparum): 62 nM | Activity (Mus musculus): Non-toxic | Activity (Rattus norvegicus): Non-toxic

C=C(C)C(=O)N1CCC(CN(C2Cc3cc(C#N)ccc3N(Cc3cncn3C)C2)S(=O)(=O)c2ccccn2)CC1 (stereo not drawn)
Papp A→B [1]: 0.5 ×10⁻⁶ cm/s | IC50 [2]: 0.6 nM | EC50 (Plasmodium falciparum): 18 nM | Activity (Mus musculus): Non-toxic | Activity (Rattus norvegicus): Non-toxic

Cn1cncc1CN1CC(N(CC2CCN(C(=O)CNC(=O)OC(C)(C)C)CC2)S(=O)(=O)c2ccccn2)Cc2cc(C#N)ccc21 (stereo not drawn)
Papp A→B [1]: 0.5 ×10⁻⁶ cm/s | IC50 [2]: 0.6 nM | EC50 (Plasmodium falciparum): 18 nM | Activity (Mus musculus): Non-toxic | Activity (Rattus norvegicus): Non-toxic

CC(=O)N1CCC(CN(C2Cc3cc(C#N)ccc3N(Cc3cncn3C)C2)S(=O)(=O)c2ccccn2)CC1 (stereo not drawn)
Papp A→B [1]: 0.5 ×10⁻⁶ cm/s | IC50 [2]: 0.6 nM | EC50 (Plasmodium falciparum): 12 nM | Activity (Mus musculus): Non-toxic | Activity (Rattus norvegicus): Non-toxic

CC(C)S(=O)(=O)N1CCC(CN(C2Cc3cc(C#N)ccc3N(Cc3cncn3C)C2)S(=O)(=O)c2ccccn2)CC1 (stereo not drawn)
Papp A→B [1]: 0.1 ×10⁻⁶ cm/s | IC50 [2]: 0.5 nM | EC50 (Plasmodium falciparum): 62 nM | Activity (Mus musculus): Non-toxic | Activity (Rattus norvegicus): Non-toxic

Cn1cncc1CN1CC(N(CC2CCN(C(=O)C3CC3)CC2)S(=O)(=O)c2ccccn2)Cc2cc(C#N)ccc21 (stereo not drawn)
Papp A→B [1]: 0.5 ×10⁻⁶ cm/s | IC50 [2]: 0.6 nM | EC50 (Plasmodium falciparum): 18 nM | Activity (Mus musculus): Non-toxic | Activity (Rattus norvegicus): Non-toxic

CCC(=O)N1CCC(CN(C2Cc3cc(C#N)ccc3N(Cc3cncn3C)C2)S(=O)(=O)c2ccccn2)CC1 (stereo not drawn)
Papp A→B [1]: 0.5 ×10⁻⁶ cm/s | IC50 [2]: 0.6 nM | EC50 (Plasmodium falciparum): 13 nM | Activity (Mus musculus): Non-toxic | Activity (Rattus norvegicus): Non-toxic

Cn1cncc1CN1CC(N(CC2CCN(S(C)(=O)=O)CC2)S(=O)(=O)c2ccccn2)Cc2cc(C#N)ccc21 (stereo not drawn)
Papp A→B [1]: 0.1 ×10⁻⁶ cm/s | IC50 [2]: 0.5 nM | EC50 (Plasmodium falciparum): 62 nM | Activity (Mus musculus): Non-toxic | Activity (Rattus norvegicus): Non-toxic

Cn1cncc1CN1CC(N(CC(=O)NC(C)(C)C)S(=O)(=O)c2ccccn2)Cc2cc(C#N)ccc21 (stereo not drawn)
IC50 [2]: 1 nM | EC50 (Plasmodium falciparum): 85 nM

Cn1cncc1CN1CC(N(CC2CCN(C(=O)c3ccco3)CC2)S(=O)(=O)c2ccccn2)Cc2cc(C#N)ccc21 (stereo not drawn)
Papp A→B [1]: 0.5 ×10⁻⁶ cm/s | IC50 [2]: 0.6 nM | EC50 (Plasmodium falciparum): 18 nM | Activity (Mus musculus): Non-toxic | Activity (Rattus norvegicus): Non-toxic
